Non-standard residues stand in square brackets, D forms with d. Residues, ends and D or L forms follow the SMILES beside them. NMeY = CN[C@@H](Cc1ccc(O)cc1)C(=O)O; dNMeF = CN[C@H](Cc1ccccc1)C(=O)O; Sar = CNCC(=O)O
Columns and labels:
[1] = test system: Plasmodium falciparum; experiment: Antimalarial activity against multidrug-resistant Plasmodium falciparum K1; assay type: functional, organism-based
How it was run: (§1)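 Multidrug-resistant P. falciparum K1 cultures assayed by microculture radioisotope technique (Desjardins method). IC50 determined, and percent inhibition measured at a single concentration of 10 µg/mL.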

[2] = test system: Plasmodium falciparum; experiment: Antimalarial activity against multidrug-resistant Plasmodium falciparum K1 at 10 ug/mL; assay type: functional; how it was run: as §1
[3] = Cytotoxicity against human BC cells; assay type: functional, cell-based
How it was run: (§2)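 Colorimetric cytotoxicity assay on KB (oral epidermoid carcinoma), BC (breast cancer), NCI-H187 (small cell lung cancer) and Vero (African green monkey kidney fibroblast) cells. Values reported as IC50 (µM).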

[4] = test system: NCI-H187; experiment: Cytotoxicity against human NCI-H187 cells; assay type: functional, cell-based; how it was run: as §2
[5] = test system: KB; experiment: Cytotoxicity against human KB cells; assay type: functional, cell-based; how it was run: as §2
[6] = test system: Vero; experiment: Cytotoxicity against african green monkey Vero cells; assay type: cell-based; settings: Chlorocebus sabaeus; how it was run: as §2

COc1cc(OC)c2c(O)c3c(c(-c4c5c(c(O)c6c(OC)cc(OC)cc46)CO[C@@H](C)[C@H]5O)c2c1)[C@H](O)[C@H](C)OC3
IC50 [1]: 8.1 µM
inhibition at 10 µg/mL [2]: < 50%

COc1cc(OC)c2c(O)c3c(c(-c4c5c(c(O)c6c(OC)cc(O)cc46)CO[C@@H](C)[C@H]5OC(C)=O)c2c1)[C@H](OC(C)=O)[C@H](C)OC3
inhibition at 10 µg/mL [2]: < 50%

COc1cc(OC)c2c(O)c3c(c(-c4c(OC)cc(OC)c5c(O)c6c(cc45)[C@H](O)[C@H](C)OC6)c2c1)[C@H](O)[C@H](C)OC3
IC50 [1]: 12 µM
inhibition at 10 µg/mL [2]: < 50%

COc1cc(OC)c2c(O)c3c(c(-c4c(O)cc(OC)c5c(O)c6c(cc45)[C@H](O)[C@H](C)OC6)c2c1)[C@H](O)[C@H](C)OC3
IC50 [1]: 3.3 µM

CC[C@H](C)[C@@H]1NC(=O)[C@H](Cc2ccc(O)cc2)N(C)C(=O)[C@H](Cc2ccccc2)NC(=O)CN(C)C(=O)[C@@H]2CCCN2C(=O)[C@@H](Cc2ccccc2)N(C)C(=O)[C@H](CC(C)C)NC1=O [CORDYHEPTAPEPTIDE A] (cyclo(F[NMeY]IL[dNMeF]P[Sar]))
IC50 [3]: 0.2 µM
IC50 [1]: 3.8 µM
IC50 [4]: 0.18 µM
IC50 [5]: 0.78 µM
IC50 [6]: 14 µM

COc1cc(OC)c2c(O)c3c(c(-c4c5c(c(O)c6c(OC)cc(OC)cc46)CO[C@@H](C)[C@H]5OC(C)=O)c2c1)[C@H](OC(C)=O)[C@H](C)OC3
IC50 [1]: 3.3 µM

COc1cc(OC)c2c(O)c3c(c(-c4c5c(c(O)c6c(OC)cc(O)cc46)CO[C@@H](C)[C@H]5O)c2c1)[C@H](O)[C@H](C)OC3
inhibition at 10 µg/mL [2]: < 50%

Source: ChEMBL document CHEMBL1141306, “ES-242 derivatives and cycloheptapeptides from Cordyceps sp. strains BCC 16173 and BCC 16176” (J Nat Prod, 2007)
